Most compounds without a hit are left out; they make up all but 3.8% or so of the library.
V-ATPase pHluor – regulators of yeast V-ATPase proton transport. AID 504577. S. cerevisiae, pHLuorin cytosolic pH fluorescence. response, % at 10 µM. actives 0.37% (n = 350,000); in the data active = response mostly above about 7.3%, no sharp cut-off; inactive = mostly below about 5.4%; also: actives read high
Exocytosis inh – blocks lytic granule exocytosis | TALL-104 LAMP-1 surface exposure, flow cytometry; cells stimulated with thapsigargin and PMA | inhibition, % at 10 µM | actives 0.66% (n = 360,000) | AID 651702;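 active = inhibition above about 55%, limit read from the data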
rCAG RNA binder – molecules binding r(CAG) RNA repeats; actives 1.3% (n = 370,000); r(CAG) RNA repeat, TO-PRO-1 dye displacement fluorescence; inhibition, % at 3 µM;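 active = inhibition above the plate cutoff, the mean of all test compounds on that plate plus 3 SD, cut at about 35% in these data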;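 also: higher means more dye released from RNA so lower well fluorescence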
T cell HTS – modulates CD8 T cell binding to vesicles | 2C CD8+ T cell-vesicle binding, flow cytometry; stronger effect = lower value | response (vesicle binding), % at 7 µM | actives 0.068% (n = 330,000) | AID 2052;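 active = response, share of CD8 T cells binding vesicles, and their 90th percentile fluorescence all below set limits, cut at about 80% in these data, passing the limit was not always enough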;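 also: values below 100% mean blocked vesicle binding to the CD8+ T cells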
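Material: murine 2C transgenic CD8+ T lymphocytes / Also added: QL9-peptide-loaded Drosophila micro-vesicles bearing Ld, ICAM-1 and B7-1 / Schedule: binding step 1.5 h, 37 °C, antibody labelling 20 min, ice / Signal: flow cytometry, PE anti-B7-1 (FL2) versus Alexa647 anti-CD8 (FL8), PFA-fixed / Evaluation: percent CD8+ FL2 mean versus row control / Benchmarks: naked versus QL9-loaded vesicles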
Beta2AR agonist – agonists of human beta-2 adrenergic receptor inducing internalization; response, % (test concentration not listed); P07550; Am2.2-beta2AR cells, FAP receptor internalization, flow cytometry; AID 504454; actives 0.43% (n = 340,000);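 active = response above a set limit, near 3 SD of response in nonfluorescent compounds, cut at about 42% in these data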
Target sequence (P07550 whole entry, looked up): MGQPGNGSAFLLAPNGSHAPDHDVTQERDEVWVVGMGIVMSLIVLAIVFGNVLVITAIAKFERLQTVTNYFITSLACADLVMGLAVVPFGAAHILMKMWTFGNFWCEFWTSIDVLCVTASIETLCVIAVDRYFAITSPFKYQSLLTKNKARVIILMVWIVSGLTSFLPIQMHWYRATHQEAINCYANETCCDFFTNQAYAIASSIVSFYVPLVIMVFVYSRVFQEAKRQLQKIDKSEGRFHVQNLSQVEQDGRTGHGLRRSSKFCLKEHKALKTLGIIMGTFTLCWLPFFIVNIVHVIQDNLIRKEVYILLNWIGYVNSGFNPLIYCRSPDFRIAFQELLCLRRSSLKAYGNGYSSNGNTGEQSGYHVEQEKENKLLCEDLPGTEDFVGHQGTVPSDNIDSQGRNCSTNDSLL
MPTP inh – blocks calcium-induced mitochondrial swelling | actives 1.4% (n = 360,000) | isolated mouse mitochondria, Ca2+ swelling absorbance, 30 min | AID 602449 | inhibition, % at 10 µM;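 active = inhibition of 50% or more, scaled per plate between neutral and stimulator controls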
Rh123 counter – Rhodamine 123 counter-screen of mitochondrial pore hits. isolated mitochondria, membrane potential, Rhodamine 123 fluorescence. actives 78% (n = 5,000). shares compounds with MPTP inh. AID 624504. inhibition, % at 10 µM; in the data active = inhibition above about 22%
MPTP abs DR – dose response confirmation of mitochondrial permeability transition pore inhibitors; shares compounds with MPTP inh; isolated mitochondria swelling, absorbance; IC50, µM; actives 58% (n = 780); in the data active = IC50 below about 20 µM
MPTP counter DR – active in counter-screen for permeability transition pore inhibitors | IC50, µM | isolated mitochondria counterscreen, fluorescence read-out | AID 651564 | actives 49% (n = 780) | shares compounds with MPTP inh; in the data active = IC50 below about 80 µM
Large screens that a line does not name were inactive (follow-up assays come after a bar, where shown).

CCN=C1S/C(=C\c2cn(CC)c3ccccc23)C(=O)N1CC	none
N#C/C(=N\Nc1ccc(Cl)cc1)C(N)=S	MPTP inh 70 | Rh123 counter 92
CC(C)CNC(=O)COc1ccc(Sc2ccc(OCC(=O)NCC(C)C)cc2)cc1	MPTP inh 53 | Rh123 counter inactive | MPTP abs DR 5.4 | MPTP counter DR inactive
O=S(=O)(CC1NCc2ccccc21)NCCc1ccccc1 (stereo not drawn)	none (no result: V-ATPase pHluor, Exocytosis inh, T cell HTS, Beta2AR agonist, MPTP inh)
Cc1cc(NS(=O)(=O)c2ccc(NC(=O)/C=C/c3ccco3)cc2)nc(C)n1	none
CN1CCN(c2ccc(-c3cccc(NC(=O)COc4ccc(Cl)cc4Cl)c3)nn2)CC1	MPTP inh 74 (no result: V-ATPase pHluor) | Rh123 counter inactive | MPTP abs DR 19 | MPTP counter DR inactive
CCCOc1ccc(Cc2nn3c(=O)/c(=C/c4ccco4)sc3nc2=O)cc1	none
COc1cccc(OCCNC(=O)CSc2ccc(C(F)(F)F)cc2[N+](=O)[O-])c1	MPTP inh 76 | Rh123 counter 46
CCOC(=O)C1=CC[C@@H](c2ccc(F)cc2)N(S(=O)(=O)c2ccc(C)cc2)[C@H]1c1ccccc1	none (no result: V-ATPase pHluor, T cell HTS, Beta2AR agonist)
O=C1NC(=S)S/C1=C\c1cc(Cl)ccc1Cl	MPTP inh 98 (no result: T cell HTS) | Rh123 counter 84
Cc1nc2ccc(NS(=O)(=O)c3ccc4c(c3)OCCO4)cc2s1	MPTP inh 96 | Rh123 counter 97
CN(C)CC/C=C1/c2cc(F)ccc2CSc2ccc(F)cc21	MPTP inh 72 | Rh123 counter inactive | MPTP abs DR 14 | MPTP counter DR inactive
Cc1ccc(S(=O)(=O)Nc2ccc3nc(N)sc3c2)cc1	MPTP inh 85 | Rh123 counter 38
OCc1cn(-c2ccccc2)nc1-c1ccc(-c2nn(-c3ccccc3)cc2CO)cc1	none
Cc1cccc(-c2cccc3c4c([nH]c23)[C@@H]2C[C@H](N(C)C(=O)c3ccco3)[C@H]([C@H](C)O)CN2CC4)c1	none (no result: V-ATPase pHluor, Exocytosis inh, T cell HTS, Beta2AR agonist, MPTP inh)
CCOC(=O)Nc1ccc2c(c1)[C@]1(CC(=O)N(CC(C)C)C1c1ccccc1)C(=O)N2C (stereo partly drawn)	none (no result: V-ATPase pHluor, Exocytosis inh, T cell HTS, Beta2AR agonist, MPTP inh)
Cc1ccc(/C=C2\SC(=S)N(c3cccnc3)C2=O)o1	none
CC(=O)c1cccc(NC(=S)NC2CCCCCCC2)c1	MPTP inh 50 | Rh123 counter 99
CC1CCc2c(nc3sc4c(c3c2N)CCCC4)C1 (stereo not drawn)	MPTP inh 76 | Rh123 counter 84
CN(CC/C=C1/c2ccccc2CSc2ccccc21)CCCO	none
S=C(Nc1ccc(Cl)c(Cl)c1)N1CCN(c2ccccn2)CC1	none
O=c1[nH]c(-c2ccc(F)cc2)nc2c1sc(=S)n2-c1ccccc1	MPTP inh 56 | Rh123 counter inactive | MPTP abs DR inactive | MPTP counter DR <2.5
Cc1cc(C)c2c(C)c(C(=O)NCc3ccncc3)oc2c1	none
COC(=O)[C@]12C[C@H](CC(=O)NCCC(C)C)C(=O)N(CCC3=CCCCC3)C1=C[C@H](C1CCCC1)O[C@@H]2C	none (no result: V-ATPase pHluor, Exocytosis inh, T cell HTS, Beta2AR agonist, MPTP inh)
O=C(Nc1cccc(C(F)(F)F)c1)NC1CCCCC1	MPTP inh 93 | Rh123 counter 119
CC(C)CN1C(=O)[C@]2(CC(=O)N(C)C2c2ccccc2)c2cc(-n3cc(CO)nn3)ccc21 (stereo partly drawn)	none (no result: V-ATPase pHluor, Exocytosis inh, T cell HTS, Beta2AR agonist, MPTP inh)
FC(F)(F)c1ccc(Cn2ccc3ccc(-c4ccc5ccn(Cc6ccc(C(F)(F)F)cc6)c5c4)cc32)cc1	none (no result: V-ATPase pHluor, Exocytosis inh, T cell HTS, Beta2AR agonist, MPTP inh)
COC(=O)C1=C(C)N(Cc2ccc(OC)c(OC)c2)C(=O)C1	none
Cc1c(Cl)cccc1NC(=S)NCC1COc2ccccc2O1 (stereo not drawn)	MPTP inh 63 | Rh123 counter 93
O=C1C2C(CC3c4ccccc4CCN32)CN1c1ccccc1 (stereo not drawn)	none (no result: V-ATPase pHluor, Exocytosis inh, T cell HTS, Beta2AR agonist, MPTP inh)
C=CCOc1ccccc1C1C2=C(CC(C)(C)CC2=O)Nc2c1c(=O)n(C)c(=O)n2C (stereo not drawn)	none
Cc1ccc(N/N=C(\C#N)C(N)=S)cc1C	MPTP inh 67 | Rh123 counter 89
COc1ccc(-c2[nH]c(-c3ccc4c(c3)OCO4)nc2-c2ccccc2)cc1	MPTP inh 95 | Rh123 counter 70
NC(=NCCc1ccccc1)NC(=O)c1cc(Cl)ccc1O	MPTP inh 56 | Rh123 counter 74
O=C(NN=Cc1cccc(OCc2ccccc2)c1)c1cc(-c2ccc(Cl)cc2)n[nH]1	none (no result: V-ATPase pHluor, Exocytosis inh, T cell HTS, Beta2AR agonist, MPTP inh)
CC(=O)c1ccc(NC(=S)NC(C)CCc2ccccc2)cc1 (stereo not drawn)	MPTP inh 89 | Rh123 counter 93
Cc1nn(C(C)C(=O)NNC(=S)Nc2ccc(Cl)cc2)c(C)c1[N+](=O)[O-] (stereo not drawn)	MPTP inh 51 | Rh123 counter 60
CCOC(=O)C1=C(C(=O)OCC)C2N(Cc3ccc(Br)cc3)c3ccccc3[C@@]23C[C@@H](C(=O)OC)N(S(=O)(=O)c2ccc(F)cc2)C3=N1 (stereo partly drawn)	none (no result: V-ATPase pHluor, Exocytosis inh, T cell HTS, Beta2AR agonist, MPTP inh)
CCCCN(C)S(=O)(=O)c1ccc2[nH]c(=O)oc2c1	none (no result: V-ATPase pHluor, Exocytosis inh, T cell HTS, Beta2AR agonist, MPTP inh)
Cc1cccc(CSC(Nc2ccc(F)cc2)=C(C#N)C#N)c1	rCAG RNA binder 39.9, MPTP inh 97.0 | Rh123 counter 93.2
CC(C)(C)c1cnnn1-c1ccc(/C=N/Nc2ccc([N+](=O)[O-])cc2)cc1	MPTP inh 74 | Rh123 counter 68
CC(OCC(O)CNCC1COc2ccccc2O1)c1ccc(Cl)cc1 (stereo not drawn)	MPTP inh 86 | Rh123 counter inactive | MPTP abs DR 15 | MPTP counter DR 58
C[C@@H]1CCCN1c1cccc2c1S(=O)(=O)N(C1CC1)CCCO2	none (no result: V-ATPase pHluor, Exocytosis inh, T cell HTS, Beta2AR agonist, MPTP inh)
Fc1ccc(NC(=S)Nc2cc(-c3ccccc3)[nH]n2)cc1Cl	MPTP inh 66.3 | Rh123 counter 82.1
OC(c1ccc(F)cc1)c1nc(-c2ccncc2)cs1 (stereo not drawn)	MPTP inh 65 (no result: V-ATPase pHluor, T cell HTS, Beta2AR agonist) | Rh123 counter 57
Cc1ccc(S(=O)(=O)N2CCN(C(=O)c3cccn3C)CC2)cc1	none (no result: V-ATPase pHluor, Exocytosis inh, T cell HTS, Beta2AR agonist, MPTP inh)
O=C(CCc1ccccc1)N/N=C/c1cc(Br)ccc1O	T cell HTS 0.0, MPTP inh 91 | Rh123 counter 80
CCS(=O)(=O)N1CCC(C(=O)NCc2cccc(OC)c2)CC1	none
Brc1ccc(N2O[C@H]3C=C[C@@H]2C3)nc1	none (no result: V-ATPase pHluor, Exocytosis inh, T cell HTS, Beta2AR agonist, MPTP inh)
C=CCn1c(COc2ccc(C)cc2)nnc1SCC(=O)Nc1ccc(Oc2ccccc2)cc1	none (no result: V-ATPase pHluor, Exocytosis inh, T cell HTS, Beta2AR agonist, MPTP inh)
Cc1cc(NC(=O)c2cc(-c3ccc(C)c(C)c3)nc3ccccc23)no1	none
Cc1ccc(Cl)cc1NC(=S)NCc1cccn1C	MPTP inh 64 | Rh123 counter 47
O=C(Nc1cccc(Cl)c1)NC1CCCCC1	MPTP inh 83 | Rh123 counter 73
COc1ccc2ccccc2c1C=NNC(=O)CN1CCN(Cc2ccccc2)CC1	none (no result: V-ATPase pHluor, Exocytosis inh, T cell HTS, Beta2AR agonist, MPTP inh)
Cc1ccc(-c2nn(-c3ccccc3)cc2CSC(=N)N)cc1	MPTP inh 99 | Rh123 counter inactive | MPTP abs DR 5.5 | MPTP counter DR 41
CC(=O)c1cccc(NC(=S)NCCc2ccc(Cl)cc2)c1	MPTP inh 83 | Rh123 counter 100
O=C(CCc1ccccc1)Nc1cc(Cl)ccc1O	MPTP inh 68 | Rh123 counter 81

Assay outcomes deposited in PubChem by several laboratories.
